The values below come from ChEMBL document CHEMBL1153445, “Alkenyl substituted bicyclic nucleoside analogues retain nanomolar potency against Varicella Zoster Virus” (Bioorg Med Chem, 2009).

Structures are written as SMILES. Where only a bound is given, the exact number is not on record here.

Series [1] in a line: Cytotoxicity against human HEL cells. Format: cell-based. Particulars: for MCC: read-out: MIC.
Series [2] in a line: Inhibition of Varicella Zoster virus thymidine kinase-mediated [3H]thymidine phosphorylation. The arrangement: species or system Human alphaherpesvirus 3.
For series [3], the system named is Human alphaherpesvirus 3. The series can be described thus: Antiviral activity against Varicella Zoster virus Oka infected in HEL cells assessed as reduction in viral plaque formation after 5 days. It is filed as functional, organism-based. As to conditions: Human alphaherpesvirus 3, Oka, 120 h. The method, boiled down: (§1)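 Confluent HEL cell monolayers infected with 20 PFU VZV per well; after 1–2 h adsorption, residual virus removed and cells incubated in MEM with 2% inactivated FCS, 1% L-glutamine, 0.3% sodium bicarbonate plus graded compound concentrations.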

The subject of series [4] is Human alphaherpesvirus 3. The series can be described thus: Antiviral activity against Varicella Zoster virus YS infected in HEL cells assessed as reduction in viral plaque formation after 5 days. It is filed as functional, organism-based. Particulars: Human alphaherpesvirus 3, YS, 120 h. The method, boiled down: as §1

For `CCCCc1ccc(-c2cc3cn([C@H]4C[C@H](O)[C@@H](CO)O4)c(=O)nc3o2)cc1`, in series [1], the MCC is not below 50 µM.
As to `CCCc1ccc(-c2cc3cn([C@H]4C[C@H](O)[C@@H](CO)O4)c(=O)nc3o2)cc1`, in series [1], the MCC is not below 50 µM.
The IC50 is the point on the concentration scale where inhibition reaches its midpoint. Read a low IC50 as greater potency in that assay. As usually defined, the EC50 is the concentration giving half of the maximal effect. The term CC50 denotes the concentration that lowers cell viability or growth by half. With `CCC/C=C/c1ccccc1-c1cc2cn([C@H]3C[C@H](O)[C@@H](CO)O3)c(=O)nc2o1`, the half-inhibitory concentration (IC50) in series [2] was determined as 119 µM. In the series with Human alphaherpesvirus 3 [3], the EC50 stood at 8.4 µM. In series [1], the 50% cytotoxic concentration (CC50) is 41 µM and the MCC turned out to be 80 µM.
Regarding `CCC/C=C/c1ccc(-c2cc3cn([C@H]4C[C@H](O)[C@@H](CO)O4)c(=O)nc3o2)cc1`, the EC50 with Human alphaherpesvirus 3 [4] turned out to be 0.0008 µM. Half-maximal inhibition in series [2] (IC50) was put at 2.3 µM. In addition, in the series on Human alphaherpesvirus 3 [3], the EC50 was determined as 0.0003 µM. Also, in series [1], the CC50 is more than 200 µM and the MCC was more than 5 µM.
The matching figures for `CC/C=C/c1ccc(-c2cc3cn([C@H]4C[C@H](O)[C@@H](CO)O4)c(=O)nc3o2)cc1`: 0.007 µM, 2.4 µM, 0.0006 µM, more than 200 µM and not below 5 µM.
For `C/C=C/c1ccc(-c2cc3cn([C@H]4C[C@H](O)[C@@H](CO)O4)c(=O)nc3o2)cc1` the same measures were 0.004 µM, 1.9 µM, 0.004 µM, more than 200 µM and not below 50 µM.
For `CC/C=C/c1ccccc1-c1cc2cn([C@H]3C[C@H](O)[C@@H](CO)O3)c(=O)nc2o1`, the IC50 in series [2] was determined as 3.8 µM. The EC50 in the series on Human alphaherpesvirus 3 [3] stood at 33 µM. In series [1], it took 102 µM to reach half-maximal cytotoxicity (CC50) and the MCC was 400 µM.
Take `C/C=C/c1cccc(-c2cc3cn([C@H]4C[C@H](O)[C@@H](CO)O4)c(=O)nc3o2)c1`: the EC50 in the series with Human alphaherpesvirus 3 [4] amounted to 58 µM; in the series on Human alphaherpesvirus 3 [3], 13 µM. Further, half-maximal inhibition in series [2] (IC50) was put at 2.6 µM. Besides, in series [1], the CC50 was more than 200 µM. Also, in series [1], the MCC was more than 200 µM.
With `CCC/C=C/c1cccc(-c2cc3cn([C@H]4C[C@H](O)[C@@H](CO)O4)c(=O)nc3o2)c1`, the EC50 in the series with Human alphaherpesvirus 3 [4] came out at 1.3 µM. For the same molecule, in series [2], the IC50 stood at 397 µM. Further, in the series on Human alphaherpesvirus 3 [3], the concentration for a half-maximal effect (EC50) worked out at 1.1 µM. Also, in series [1], the CC50 is more than 200 µM and the MCC was not below 200 µM.
For `CC/C=C/c1cccc(-c2cc3cn([C@H]4C[C@H](O)[C@@H](CO)O4)c(=O)nc3o2)c1` the same measures were 2.3 µM, 23 µM, 1.9 µM, 68 µM and not below 20 µM.
Take `C/C=C/c1ccccc1-c1cc2cn([C@H]3C[C@H](O)[C@@H](CO)O3)c(=O)nc2o1`: the 50% inhibitory concentration (IC50) in series [2] is 0.31 µM. In addition, the EC50 with Human alphaherpesvirus 3 [3] amounted to 12 µM. For the same molecule, in series [1], half-maximal cytotoxicity (CC50) was put at 103 µM and the MCC is 400 µM.
As for `CCCCCc1ccc(-c2cc3cn([C@H]4C[C@H](O)[C@@H](CO)O4)c(=O)nc3o2)cc1` [CF1743], the MCC in series [1] was not below 50 µM.
